Measurements as given in ChEMBL document CHEMBL4715736, “Identification of anticancer agents based on the thieno[2,3-b]pyridine and 1H-pyrazole molecular scaffolds” (2016).

Experiments:
Assay type in all cases: functional
Details in all cases: read-out: Activity
SK-MEL-5 = test: Growth inhibition of human SK-MEL-5 cells assessed as cell growth at 10 uM incubated for 48 hrs by sulforhodamine B assay relative to control
Outline: (§1)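 Run by the NCI Developmental Therapeutics Program as part of its 60-line human tumour panel. Each compound tested at a single 10 µM dose. Growth expressed as % relative to untreated control cells (100%).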

MDA-MB-231 = test: Growth inhibition of human MDA-MB-231 cells assessed as cell growth at 10 uM incubated for 48 hrs by sulforhodamine B assay relative to control
Outline: (§2)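 Submitted to the NCI Developmental Therapeutics Program for the NCI60 human tumour cell line panel. First screen at a single 10 µM concentration. Read-out is growth relative to untreated control cells set at 100%.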

UACC-257 = test: Growth inhibition of human UACC-257 cells assessed as cell growth at 10 uM incubated for 48 hrs by sulforhodamine B assay relative to control; outline: as §1
IGROV-1 = test: Growth inhibition of human IGROV-1 cells assessed as cell growth at 10 uM incubated for 48 hrs by sulforhodamine B assay relative to control; outline: as §2
SF-539 = test: Growth inhibition of human SF-539 cells assessed as cell growth at 10 uM incubated for 48 hrs by sulforhodamine B assay relative to control; outline: as §1
OVCAR-5 = test: Growth inhibition of human OVCAR-5 cells assessed as cell growth at 10 uM incubated for 48 hrs by sulforhodamine B assay relative to control; outline: as §1
NCI-H226 = test: Growth inhibition of human NCI-H226 cells assessed as cell growth at 10 uM incubated for 48 hrs by sulforhodamine B assay relative to control; outline: as §2
Malme-3M = test: Growth inhibition of human Malme-3M cells assessed as cell growth at 10 uM incubated for 48 hrs by sulforhodamine B assay relative to control; outline: as §2
K562 = test: Growth inhibition of human K562 cells assessed as cell growth at 10 uM incubated for 48 hrs by sulforhodamine B assay relative to control; outline: as §2
UO-31 = test: Growth inhibition of human UO-31 cells assessed as cell growth at 10 uM incubated for 48 hrs by sulforhodamine B assay relative to control; outline: as §1
OVCAR-3 = test: Growth inhibition of human OVCAR-3 cells assessed as cell growth at 10 uM incubated for 48 hrs by sulforhodamine B assay relative to control; outline: as §1
DU-145 = test: Growth inhibition of human DU-145 cells assessed as cell growth at 10 uM incubated for 48 hrs by sulforhodamine B assay relative to control
Outline: (§3)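 NCI Developmental Therapeutics Program NCI60 panel. Compounds that were active in the 10 µM one-dose screen went on to dose–response testing. Growth at each concentration is expressed relative to untreated control (100%). GI50 (concentration giving 50% of maximal inhibition of proliferation) and TGI (concentration giving total growth inhibition) were derived from the curves.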

786-0 = test: Growth inhibition of human 786-0 cells assessed as cell growth at 10 uM incubated for 48 hrs by sulforhodamine B assay relative to control; outline: as §3
A549 = test: Growth inhibition of human A549/ATCC cells assessed as cell growth at 10 uM incubated for 48 hrs by sulforhodamine B assay relative to control; outline: as §3
SNB-19 = test: Growth inhibition of human SNB-19 cells assessed as cell growth at 10 uM incubated for 48 hrs by sulforhodamine B assay relative to control; outline: as §1
HL-60(TB) = test: Growth inhibition of human HL-60(TB) cells assessed as cell growth at 10 uM incubated for 48 hrs by sulforhodamine B assay relative to control
Outline: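 Screened by the NCI Developmental Therapeutics Program on its panel of 60 human tumour cell lines. Compounds were first tested at a single 10 µM dose, and compounds active there went to dose-response curves. Growth is expressed relative to untreated control (100%). GI50 (50% of maximal proliferation inhibition) and TGI (total growth inhibition) were derived from the dose-response data.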

SNB-75 = test: Growth inhibition of human SNB-75 cells assessed as cell growth at 10 uM incubated for 48 hrs by sulforhodamine B assay relative to control; outline: as §1
HCT-116 = test: Growth inhibition of human HCT-116 cells assessed as cell growth at 10 uM incubated for 48 hrs by sulforhodamine B assay relative to control; outline: as §2
SW-620 = test: Growth inhibition of human SW-620 cells assessed as cell growth at 10 uM incubated for 48 hrs by sulforhodamine B assay relative to control; outline: as §1
PC-3 = test: Growth inhibition of human PC-3 cells assessed as cell growth at 10 uM incubated for 48 hrs by sulforhodamine B assay relative to control; outline: as §1
MDA-MB-435 = test: Growth inhibition of human MDA-MB-435 cells assessed as cell growth at 10 uM incubated for 48 hrs by sulforhodamine B assay relative to control; outline: as §2
HOP-62 = test: Growth inhibition of human HOP-62 cells assessed as cell growth at 10 uM incubated for 48 hrs by sulforhodamine B assay relative to control; outline: as §2
MOLT-4 = test: Growth inhibition of human MOLT-4 cells assessed as cell growth at 10 uM incubated for 48 hrs by sulforhodamine B assay relative to control; outline: as §2
HCT-15 = test: Growth inhibition of human HCT-15 cells assessed as cell growth at 10 uM incubated for 48 hrs by sulforhodamine B assay relative to control; outline: as §2
Hs-578T = test: Growth inhibition of human Hs-578T cells assessed as cell growth at 10 uM incubated for 48 hrs by sulforhodamine B assay relative to control; outline: as §2
NCI-H460 = test: Growth inhibition of human NCI-H460 cells assessed as cell growth at 10 uM incubated for 48 hrs by sulforhodamine B assay relative to control; outline: as §2
SF-295 = test: Growth inhibition of human SF-295 cells assessed as cell growth at 10 uM incubated for 48 hrs by sulforhodamine B assay relative to control; outline: as §1
M14 = test: Growth inhibition of human M14 cells assessed as cell growth at 10 uM incubated for 48 hrs by sulforhodamine B assay relative to control; outline: as §2
SF-268 = test: Growth inhibition of human SF-268 cells assessed as cell growth at 10 uM incubated for 48 hrs by sulforhodamine B assay relative to control; outline: as §1
ACHN = test: Growth inhibition of human ACHN cells assessed as cell growth at 10 uM incubated for 48 hrs by sulforhodamine B assay relative to control
Outline: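 NCI Developmental Therapeutics Program NCI60 human tumour cell line panel, one-dose primary screen with every compound at 10 µM. Growth is expressed as % of untreated control cells (100%).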

OVCAR-4 = test: Growth inhibition of human OVCAR-4 cells assessed as cell growth at 10 uM incubated for 48 hrs by sulforhodamine B assay relative to control; outline: as §1
COLO 205 = test: Growth inhibition of human COLO 205 cells assessed as cell growth at 10 uM incubated for 48 hrs by sulforhodamine B assay relative to control; outline: as §3
RXF 393 = test: Growth inhibition of human RXF 393 cells assessed as cell growth at 10 uM incubated for 48 hrs by sulforhodamine B assay relative to control; outline: as §1

Compound | growth at 10 µM (SK-MEL-5) [%] | growth at 10 µM (MDA-MB-231) [%] | growth at 10 µM (UACC-257) [%] | growth at 10 µM (IGROV-1) [%] | growth at 10 µM (SF-539) [%] | growth at 10 µM (OVCAR-5) [%] | growth at 10 µM (NCI-H226) [%] | growth at 10 µM (Malme-3M) [%] | growth at 10 µM (K562) [%] | growth at 10 µM (UO-31) [%] | growth at 10 µM (OVCAR-3) [%] | growth at 10 µM (DU-145) [%] | growth at 10 µM (786-0) [%] | growth at 10 µM (A549) [%] | growth at 10 µM (SNB-19) [%] | growth at 10 µM (SNB-75) [%] | growth at 10 µM (HCT-116) [%] | growth at 10 µM (SW-620) [%] | growth at 10 µM (MDA-MB-435) [%] | growth at 10 µM (HOP-62) [%] | other results
CC(=O)Nc1ccc(S(=O)(=O)n2ccc(-c3ccc4c(c3)CCC(C)(C)O4)n2)cc1 | 26.3 | 88.6 | 46 | 68 | 73.8 | 96.3 | 52.4 | 82.5 | 36.7 | 67.9 | 74.4 | 83.5 | 79.8 | 57.8 | 73.3 | 81.5 | 29.9 | 82.5 | 67.3 | 94.4 | growth at 10 µM (HL-60(TB)): 91.9%; growth at 10 µM (PC-3): 44.4%; growth at 10 µM (MOLT-4): 50.7%; growth at 10 µM (HCT-15): 59.3%; growth at 10 µM (Hs-578T): 102%; growth at 10 µM (NCI-H460): 41.4%; growth at 10 µM (SF-295): 60.2%; growth at 10 µM (M14): 64.7%; growth at 10 µM (SF-268): 77.2%; growth at 10 µM (ACHN): 79.3%; growth at 10 µM (OVCAR-4): 46.2%; growth at 10 µM (COLO 205): 88.8%
Cc1ccc(NC(=O)c2sc3nc4c(cc3c2N)C(=O)CCC4)cc1C | 16 | 22 | 54.2 | 23.9 | -18 | 21 | 56 | 47 | 5 | 45 | -17 | 8.18 | 29 | 19.5 | 31 | -10.3 | 23 | 15 | -67 | 23.6 | growth at 10 µM (RXF 393): -18%; growth at 10 µM (HL-60(TB)): -21%; growth at 10 µM (MOLT-4): 27.6%; growth at 10 µM (HCT-15): 27%; growth at 10 µM (Hs-578T): 18%; growth at 10 µM (NCI-H460): 4%; growth at 10 µM (SF-295): 8.72%; growth at 10 µM (M14): -23%; growth at 10 µM (SF-268): 42.7%; growth at 10 µM (ACHN): 43%; growth at 10 µM (OVCAR-4): 32%; growth at 10 µM (COLO 205): -63%
CC1(C)CCc2cc(-c3ccn(S(=O)(=O)c4ccc(Cl)cc4Cl)n3)ccc2O1 | 97.3 | 93.3 | 97.1 | 94.5 | 103 | 97.5 | 87 | 85.1 | 75.7 | 73.3 | 101 | 96.9 | 79 | 83.7 | 87.2 | 97.4 | 73.6 | 91.9 | 95.7 | 105 | growth at 10 µM (HL-60(TB)): 102%; growth at 10 µM (PC-3): 62.3%; growth at 10 µM (MOLT-4): 84.8%; growth at 10 µM (HCT-15): 91%; growth at 10 µM (Hs-578T): 98.8%; growth at 10 µM (NCI-H460): 95.6%; growth at 10 µM (SF-295): 94.4%; growth at 10 µM (M14): 85.9%; growth at 10 µM (SF-268): 99.5%; growth at 10 µM (ACHN): 103%; growth at 10 µM (OVCAR-4): 69%; growth at 10 µM (COLO 205): 106%
Cc1cccc(NC(=O)c2sc3nc4c(cc3c2N)C(=O)CCC4)c1 | 6 | 20 | 37 | -4.52 | -61 | 32 | 43 | 14 | 16 | 41.2 | -22 | 6 | 15 | 23 | 29 | 4.87 | 20 | 21 | -65 | 8 | growth at 10 µM (RXF 393): -10%; growth at 10 µM (PC-3): 20%; growth at 10 µM (MOLT-4): 42%; growth at 10 µM (HCT-15): 18%; growth at 10 µM (Hs-578T): -7%; growth at 10 µM (NCI-H460): 5%; growth at 10 µM (SF-295): 7%; growth at 10 µM (M14): 4%; growth at 10 µM (SF-268): 33%; growth at 10 µM (ACHN): 25%; growth at 10 µM (OVCAR-4): 21%; growth at 10 µM (COLO 205): -21%
CC1(C)CCc2cc(-c3ccn(S(=O)(=O)c4ccc(C(C)(C)C)cc4)n3)ccc2O1 | 78 | 78.4 | 63 | 93.3 | 91.2 | 99.6 | 70.5 | 105 | 72.2 | 84.8 | 91.8 | 70 | 79.9 | 74.6 | 88.2 | 100 | 73.1 | 89.7 | 93 | 120 | growth at 10 µM (HL-60(TB)): 111%; growth at 10 µM (PC-3): 72.9%; growth at 10 µM (MOLT-4): 98.5%; growth at 10 µM (HCT-15): 87%; growth at 10 µM (Hs-578T): 97.8%; growth at 10 µM (NCI-H460): 82.9%; growth at 10 µM (SF-295): 82.6%; growth at 10 µM (M14): 91.3%; growth at 10 µM (SF-268): 92.1%; growth at 10 µM (ACHN): 87.8%; growth at 10 µM (OVCAR-4): 63.2%; growth at 10 µM (COLO 205): 118%
CCc1ccccc1NC(=O)c1sc2nc3c(cc2c1N)C(=O)CCC3 | 17 | 36 | 60 | 33.3 | -17 | 22 | 64 | 60.8 | 11 | 44.5 | -12.7 | 2.55 | 35.1 | 21.5 | 35 | -15.4 | 24 | 24 | -56.6 | 35.5 | growth at 10 µM (RXF 393): -4%; growth at 10 µM (HL-60(TB)): -10.3%; growth at 10 µM (MOLT-4): 24.4%; growth at 10 µM (HCT-15): 29%; growth at 10 µM (Hs-578T): 22.6%; growth at 10 µM (NCI-H460): 6.42%; growth at 10 µM (SF-295): -3.21%; growth at 10 µM (M14): 5%; growth at 10 µM (SF-268): 40.4%; growth at 10 µM (ACHN): 38%; growth at 10 µM (OVCAR-4): 41%; growth at 10 µM (COLO 205): -68%
